According to ChEMBL document CHEMBL1156580, “A facile regioselective synthesis of novel spiro-thioxanthene and spiro-xanthene-9',2-[1,3,4]thiadiazole derivatives as potential analgesic and anti-inflammatory agents” (Bioorg Med Chem Lett, 2008):

Key:
Rattus norvegicus [1] = assay: Antiinflammatory activity in Sprague-Dawley rat assessed as inhibition of carrageenan-induced paw edema at 70 mg/kg, po after 4 hrs relative to control; format: functional
Outline: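 Winter carrageenin paw oedema in adult male Sprague–Dawley rats (150–180 g, six per group), fasted overnight with water available. Dosing was 70 mg/kg po in 1% CMC, with controls on vehicle alone, 1 h before 0.1 mL 1.0% carrageenin into the right hind plantar region. Paw volume was read by plethysmometer before and 4 h after, giving % inhibition versus control.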

Mus musculus = assay: Analgesic activity in Swiss mouse assessed as inhibition of acetic acid-induced writhing responses at 70 mg/kg, po after 1 hr relative to control
Rattus norvegicus [2] = assay: Acute toxicity in Sprague-Dawley rat assessed as behavioral changes up to 200 mg/kg, po; format: organism-based; parameters: dose 200 mg/kg, route oral; details: in vivo
Outline: (§1)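 Male Sprague–Dawley rats (200–250 g), housed individually under 12 h light–dark, split into four groups, each given a different single dose by oral gavage. Animals were then watched for deaths or other behavioural changes.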

Rattus norvegicus [3] = assay: Acute toxicity in Sprague-Dawley rat assessed as survival up to 200 mg/kg, po; format: organism-based; parameters: dose 200 mg/kg, route oral; details: in vivo; outline: as §1
Rattus norvegicus [4] = assay: Acute toxicity in Sprague-Dawley rat assessed as toxicological changes up to 200 mg/kg, po; format: organism-based; parameters: dose 200 mg/kg, route oral; details: in vivo; outline: as §1

Row | Structure (SMILES) | inhibition in vivo at 70 mg/kg (Rattus norvegicus [1]) [%] | inhibition in vivo at 70 mg/kg (Mus musculus) [%] | Activity (Rattus norvegicus [2]) | Activity (Rattus norvegicus [3]) | Activity (Rattus norvegicus [4])
1 | CC(=O)C1=NN(c2ccccc2)C2(S1)c1ccccc1Sc1ccccc12 | 75 |  |  |  | 
2 | CC(=O)C1=NN(c2ccc([N+](=O)[O-])cc2)C2(S1)c1ccccc1Sc1ccccc12 | 86 | 73 |  |  | 
3 | CC(=O)C1=NN(c2ccccc2)SC12c1ccccc1Oc1ccccc12 | 79 |  |  |  | 
4 | CC(=O)C1=NN(c2ccc(Br)cc2)SC12c1ccccc1Oc1ccccc12 | 76 |  |  |  | 
5 | CCOC(=O)C1=NN(c2ccc(C)cc2)C2(S1)c1ccccc1Sc1ccccc12 | 71 |  |  |  | 
6 | CC(=O)C1=NN(c2ccc([N+](=O)[O-])cc2)SC12c1ccccc1Oc1ccccc12 | 84 | 56.6 |  |  | 
7 | c1ccc(C2=NN(c3ccccc3)C3(S2)c2ccccc2Sc2ccccc23)cc1 | 85 | 59 | Non-toxic | Non-toxic | Non-toxic
8 | CC(=O)C1=NN(c2ccc(Cl)cc2)C2(S1)c1ccccc1Sc1ccccc12 | 82 | 57 | Non-toxic | Non-toxic | Non-toxic
9 | CC(=O)C1=NN(c2ccc(Cl)cc2)SC12c1ccccc1Oc1ccccc12 | 82 | 72 |  |  | 
10 | CC(C)Cc1ccc(C(C)C(=O)O)cc1 (configuration not stated) [IBUPROFEN] | 92 | 83.5 |  |  | 
